From PubChem BioAssay
Inconclusive results are not listed.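 How the source made its calls, unless noted: active means viability at or below 27.92% in each of two runs, the all-compound median minus 4 SD; inconclusive means no clear call, values can overlap the other calls; inactive means the rest.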

Key:
[1] = OD615 S. cerevisiae growth inhibition, permissive medium, pilot counter-assay, permissive growth control for S. cerevisiae lifespan shortening project (AID 705;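 active means growth inhibition above 25% in both replicates, a cutoff set 3 SD above the mean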); conditions: OD615, 24 h, at 10 µM, stronger effect = higher value
In short: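 Test system: Saccharomyces cerevisiae strain carrying genetically modified DeaD replicative-lifespan system; buffer or medium: SC raffinose/galactose permissive medium; dosing: one dose 10 µM, DMSO 0.25% final; times: 24 h exposure, 30 °C; measured by: OD at 615 nm; read-out basis: growth inhibition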

[2] = Restrictive medium S. cerevisiae growth inhibition, OD615, pilot screen of yeast lifespan reduction project, restrictive growth control (AID 706;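 active means growth inhibition above a set limit, 3 SD over mean compound inhibition, in both replicates, cut at about 43% in these data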;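 further: modified DeaD lifespan yeast strain shifted to restrictive glucose medium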); conditions: OD615, 48 h, at 10 µM, stronger effect = higher value
In short: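 material = engineered S. cerevisiae DeaD strain | buffer or medium = glucose-based CSMM-D restrictive medium | dosing = one concentration, 10 µM final, 0.25% DMSO | schedule = 4 h pre-growth plus 48 h compound exposure, 30 °C | detection = OD615 absorbance reading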

[3] = viability gain of MRP-1-high H69AR cells under doxorubicin, pilot screen, MRP-1 activator project, CellTiter-Glo, duplicate (AID 807;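 active means viability increase at or above a cutoff of the median across tested compounds plus 3 SD, cut at about 8.5% in these data, passing the limit was not always enough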;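 further: compound pretreatment 18-22 h then 72 h combined with doxorubicin; 0% = doxorubicin alone and 100% = vehicle without doxorubicin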); conditions: H69AR viability with doxorubicin, CellTiter-Glo luminescence; at 10 µM; stronger effect = higher value
[4] = growth suppression of beta-catenin knockout HCT116, pilot screen, human colon tumor cells (AID 823;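 active means cell viability at or below a set limit in both duplicate runs, the limit being the all-compound median minus 4 SD, cut at about 23% in these data, passing the limit was not always enough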;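 further: 0% = wells killed by 20 µM Hyamine and 100% = untreated DMSO cell wells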); conditions: CellTiter-Glo, 60 h, at 10 µM, stronger effect = lower value
[5] = growth suppression of PTEN-deleted HCT116, pilot screen, cell-based, HCT116 clonal line, CellTiter-Glo (AID 824); conditions: 60 h, at 10 µM, stronger effect = lower value;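 further: 0% = 20 µM Hyamine control and 100% = vehicle cell control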
[6] = inhibitors of the yeast RAM network, pilot screen, dse1pr::URA3 reporter, 5-FOA selection (AID 869;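 active means inhibition over a set limit, the all-compound mean plus 3 SD, in both replicate runs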;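 further: 0% = DMSO wells with no growth and 100% = 10 µM 1-NA-PP1 with full growth; RAM network block rescues cells from 5-FOA so hits raise OD615 growth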); conditions: S. cerevisiae dse1pr::URA3 5-FOA growth, OD615, 2 d, at 10 µM, stronger effect = higher value
[7] = RAM signaling pathway blockade in yeast – S. cerevisiae, Pdr1DBD-CYC8 efflux-inhibited sensitized strain, primary screen (AID 1298;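 active means RAM network inhibition above 8.4% in each of two replicates, 3 SD over the compound average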;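 further: 0% = DMSO untreated cells without growth and 100% = 10 µM 1-NA-PP1 full growth; higher means more yeast growth rescued from 5-FOA killing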); conditions: S. cerevisiae cbk1-as DSE1-URA3 strain, 5-FOA growth OD615, 2 d; at 50 µM; stronger effect = higher value

Cn1c(O)c(C=Nc2ccc(Cl)cc2)c(=O)n(C)c1=O
inactive: growth inhibition [1] -7.12% | growth inhibition [2] -0.49% | viability increase [3] -0.57% | viability [4] 96.2% | viability [5] 93.7% | inhibition [6] 0.685% | RAM network inhibition [7] 4.04%

CC(CO)(CO)N=Cc1c(O)n(-c2cccc3ccccc23)c(=O)[nH]c1=O
inactive: growth inhibition [1] -9.27% | growth inhibition [2] -18.2% | viability increase [3] -1.01% | viability [4] 95.8% | viability [5] 99% | inhibition [6] 0.52% | RAM network inhibition [7] 4.06%

O=c1cccc2n1CC1CC2CN(Cc2ccc3c(c2)OCO3)C1 (centres undefined)
inactive: growth inhibition [1] -5.27% | growth inhibition [2] 2.45% | viability increase [3] -2.71% | viability [4] 98.1% | viability [5] 94.6% | inhibition [6] 0.6% | RAM network inhibition [7] -0.2%

CCOc1ccccc1C1SCC(=O)Nc2c1c(=O)[nH]n2C(CC)CC (centres undefined)
inactive: growth inhibition [1] -3.42% | growth inhibition [2] -8.7% | viability increase [3] -0.06% | viability [4] 93.5% | viability [5] 93.3% | inhibition [6] 1.07% | RAM network inhibition [7] 0.37%

CC1(C)C(c2ccccc2)=NC(c2cccnc2)=[N+]1[O-]
inactive: growth inhibition [1] -4.62% | growth inhibition [2] -3.12% | viability increase [3] 1.13% | viability [4] 98.7% | viability [5] 89.4% | inhibition [6] -0.02% | RAM network inhibition [7] -0.36%

CCN(c1ccc(C(O)(C(=O)OC)C(F)(F)F)cc1)S(=O)(=O)c1ccccc1 (centres undefined)
inactive: growth inhibition [1] -4.31% | growth inhibition [2] -3.91% | viability increase [3] 0.9% | viability [4] 99.4% | viability [5] 102% | inhibition [6] -0.62% | RAM network inhibition [7] 4.74%

O=C(CN1CC(c2ccccc2)CC1=O)Nc1ccc(F)cc1 (centres undefined)
inactive: growth inhibition [1] -15.6% | growth inhibition [2] -4.88% | viability increase [3] -3.89% | viability [4] 101% | viability [5] 99.2% | inhibition [6] -0.44% | RAM network inhibition [7] 0.85%

CCCOC(=O)COc1cc(C)cc2oc(=O)c3c(c12)CCC3
inactive: growth inhibition [1] -10.1% | growth inhibition [2] -13.8% | viability increase [3] 1.68% | viability [4] 88% | viability [5] 86.1% | inhibition [6] 1.03% | RAM network inhibition [7] 4.39%

COc1ccc(C2C(C(=O)N3CCC4(CC3)OCCO4)c3cc(OC)c(OC)cc3C(=O)N2C)cc1 (centres undefined)
inactive: growth inhibition [1] -15.2% | growth inhibition [2] -29% | viability increase [3] -2.58% | viability [4] 98% | viability [5] 99.4% | inhibition [6] 1.61% | RAM network inhibition [7] 0.93%

CN(C(=O)Oc1cccc2cccnc12)c1ccccc1
inactive: growth inhibition [1] -2.11% | growth inhibition [2] 3.21% | viability increase [3] -0.61% | viability [4] 91% | viability [5] 90.1% | inhibition [6] 0.415% | RAM network inhibition [7] 2.67%

C=C(C)c1cccc(C(C)(C)NC(=O)NC2CN3CCC2CC3)c1 (centres undefined)
inactive: growth inhibition [1] -5.2% | growth inhibition [2] 2.09% | viability increase [3] -1.24% | viability [4] 94.4% | viability [5] 93.9% | inhibition [6] -0.575% | RAM network inhibition [7] 0.82%

CN1CC=C(c2c[nH]c3ccccc23)CC1
inactive: growth inhibition [1] 0.43% | growth inhibition [2] 10.4% | viability increase [3] -3.51% | viability [4] 92% | viability [5] 92.5% | inhibition [6] -0.185% | RAM network inhibition [7] -1.66%

C=Cn1ccnc1P(=S)(c1c(C)nn(-c2ccccc2)c1C)c1nccn1C=C
inactive: growth inhibition [1] 0.15% | growth inhibition [2] 13.2% | viability increase [3] -2.8% | viability [4] 93.8% | viability [5] 90.2% | inhibition [6] 1.75% | RAM network inhibition [7] 5.43%

O=C1CC(N2CC=C(c3ccccc3)CC2)C(=O)N1c1ccc(F)cc1 (centres undefined)
inactive: growth inhibition [1] -7.4% | growth inhibition [2] -4.17% | viability increase [3] 3.41% | viability [4] 98.8% | viability [5] 97.3% | inhibition [6] 0.99% | RAM network inhibition [7] 5.39%

c1ccc2c(CN3CCCCCCC3)c[nH]c2c1
inactive: growth inhibition [1] -9.45% | growth inhibition [2] 0.115% | viability increase [3] -6.65% | viability [4] 62.3% | viability [5] 67.8% | inhibition [6] 0.485% | RAM network inhibition [7] 5.27%

C[C@H]1CCC[C@@H](O)CCC/C=C/c2cc(O)cc(O)c2C(=O)O1
inactive: growth inhibition [1] -5.6% | growth inhibition [2] -3.65% | viability increase [3] -7.59% | viability [4] 46.9% | viability [5] 44.9% | inhibition [6] 0.64% | RAM network inhibition [7] 1.97%

O=c1c2ccccc2nc(-c2ccco2)n1-c1ccncc1
inactive: growth inhibition [1] -1.4% | growth inhibition [2] 3.59% | viability increase [3] 0.16% | viability [4] 91.8% | viability [5] 97.2% | inhibition [6] 0.635% | RAM network inhibition [7] -0.06%
